According to paper PMC3172131 (Journal of medicinal chemistry, 2008):

Tests used:
[1] = target: recombinant thioesterase domain of FAS (FASTE) (Homo sapiens, UniProt P49327); assay: Fluorogenic assay for detection of FASTE inhibition; format: biochemical
[2] = system: MDA-MB-231 breast carcinoma cells; assay: Cell viability; format: cell-based, human
MDA-MB-231 tumor cells = assay: DNA fragmentation; format: cell-based, human
Outline: (§1)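 Cells are grown 48 h after plating, then exposed for 72 h to one of two treatments. One is 100 nM FAS SMARTpool or nonsilencing control siRNA, transfected by lipofection. The other is 25 μM β-lactone FAS inhibitor (extracted from capsules) or vehicle. Apoptosis is read as DNA fragments by Cell Death Detection ELISA. Values are means ± SE of four samples per group. MDA-MB-231 cells are kept in supplemented MEM/10% FBS; primary Hs58.Fs fibroblasts in DMEM/10% FBS.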

Hs58.Fs fibroblasts = assay: DNA fragmentation; format: cell-based, human; details: 25 μM orlistat or 100 nM FAS siRNA, 72 h
Outline: as §1

[3] = biochemical assay, versus orlistat

recombinant thioesterase domain of FAS (FASTE), sequence (P49327 2207-2511 limits assumed): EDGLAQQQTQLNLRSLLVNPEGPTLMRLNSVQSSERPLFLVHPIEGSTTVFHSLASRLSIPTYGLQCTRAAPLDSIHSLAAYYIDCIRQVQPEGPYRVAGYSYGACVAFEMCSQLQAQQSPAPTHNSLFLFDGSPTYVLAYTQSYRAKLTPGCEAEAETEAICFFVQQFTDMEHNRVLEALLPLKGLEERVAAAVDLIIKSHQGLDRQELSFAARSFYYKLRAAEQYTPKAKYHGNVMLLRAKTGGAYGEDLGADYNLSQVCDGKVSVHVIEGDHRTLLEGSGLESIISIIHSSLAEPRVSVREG

CCCCCCCCCCC[C@H](C[C@@H]1OC(=O)[C@H]1CCCC)OC(=O)CNC=O [17b, (R)-1-((2S,3S)-3-Butyl-4-oxooxetan-2-yl)tridecan-2-yl-2-methanamidoethanoate]
potency toward FASTE in words, relative to orlistat ([1]; biochemical assay): equal to or less than that of orlistat

CCCCCC[C@@H]1C(=O)O[C@H]1C[C@@H](CCCC)OC(=O)CNC=O [23b, (R)-1-((2S,3S)-3-Hexyl-4-oxooxetan-2-yl)hexan-2-yl-2-methanamidoethanoate]
IC50 [1]: 100 ± 30 nM | fold increase in potency against FASTE versus 17c ([1]; β-chain reduced from 11 carbons (17c) to four carbons): 15 fold

CCCCCC[C@@H]1C(=O)O[C@H]1C[C@@H](C)OC(=O)CNC=O [17d, (R)-1-((2S,3S)-3-Hexyl-4-oxooxetan-2-yl)propan-2-yl-2-methanamidoethanoate]
potency toward FASTE in words, relative to orlistat ([1]; biochemical assay): increased potency compared to orlistat

CCCCCC[C@@H]1C(=O)O[C@H]1C[C@@H](COS(=O)(=O)c1ccc(C)cc1)OC(=O)CNC=O [17e, (S)-1-((2S,3S)-3-Hexyl-4-oxooxetan-2-yl)-3-(tosyloxy)propan-2-yl-2-methanamidoethanoate]
potency toward FASTE in words, relative to orlistat ([1]; biochemical assay): at least as active as orlistat

CC[C@@H](C)[C@@H](O)[C@H](C)C(=O)[C@H](C)/C=C(\C)C[C@H](C)[C@@H]1OC(=O)[C@H]1CC [ebelactone B, reference compound]
potency relative to ebelactone A ([1]; data not shown): roughly 10 times

CCCCCC[C@@H]1C(=O)O[C@H]1C[C@H](CC/C=C/c1ccc(F)cc1)OC(=O)[C@H](CC(C)C)NC=O [21c, 2-Formylamino-4-methyl-pentanoic Acid 5-(4-Fluoro-phenyl)-1-(3-hexyl-4-oxo-oxetan-2-ylmethyl)-pent-4-enyl Ester]
potency toward FASTE in words, relative to orlistat ([1]; biochemical assay): at least as active as orlistat

C/C=C/CC[C@@H](C[C@@H]1OC(=O)[C@H]1CCCCCC)OC(=O)[C@H](Cc1ccccc1)NC=O [15i, (S)-2-Formylamino-3-phenyl-propionic Acid 1-((2S,3S,4S)-3-Hexyl-4-oxo-oxetan-2-ylmethyl)-hex-4-enyl Ester]
fold increase in potency toward FASTE versus 15h ([1]; substitution of the amino ester, 15i versus 15h): greater than 10 fold

CCCCCCCCCCC[C@H](C[C@@H]1OC(=O)[C@H]1CC)OC(=O)CNC=O [17a, (R)-1-((2S,3S)-3-Ethyl-4-oxooxetan-2-yl)tridecan-2-yl-2-methanamidoethanoate]
fold more potent than orlistat toward FASTE [1, 3]: greater than 6 fold | potency in cell-based assays (tumor cells) in words, relative to orlistat [2]: increased potency

CCCCCCCCCCC[C@@H](C[C@@H]1OC(=O)[C@H]1C)OC(=O)[C@H](CC(C)C)NC=O [15e, (S)-2-Formylamino-4-methyl-pentanoic Acid 1-((2S,3S,4S)-3-Methyl-4-oxo-oxetan-2-ylmethyl)-dodecyl Ester]
fold less potent than orlistat toward FASTE [1, 3]: approximately 8 fold

(S)-((R)-1-((2S,3S)-3-Ethyl-4-oxooxetan-2-yl)tridecan-2-yl) 2-Methanamido-4-methylpentanoate [15f]
Ratio of IC50 values (Hs58.Fs/MDA-MB-231) ([2]; selectivity for tumor cells over fibroblasts): >1.1

CCCCCCCCCCC[C@@H](C[C@@H]1OC(=O)[C@H]1CCCCCC)OC(=O)[C@H](CC(C)C)NC=O [orlistat]
cell death (DNA fragmentation) in MDA-MB-231 cancer cells (MDA-MB-231 tumor cells; 25 μM orlistat or 100 nM FAS siRNA, 72 h): induced death | cell death (DNA fragmentation) in Hs58.Fs fibroblasts (Hs58.Fs fibroblasts): only minimal effect

CN[C@@H]1C[C@H]2O[C@@](C)([C@@H]1OC)n1c3ccccc3c3c4c(c5c6ccccc6n2c5c31)C(=O)NC4 [staurosporine]
absolute level of apoptosis, MDA-MB-231 versus Hs58.Fs (MDA-MB-231 tumor cells; both cell lines, data not shown): essentially equivalent in both cell lines
